In brackets after ≈: the same amount, converted by molar mass. Several values for one entry are separate records, joined by “and”; a condition that tells them apart may be missing. Identical values can stand only once. Activity calls are given as the source filed them. The calls are words filed in the database; no cut-off is given here.
Columns and labels:
Plasmodium berghei [1] = assay: Antimalarial activity in Plasmodium berghei infected mice (Mus musculus) at 8 mg/kg/day peroral dose; format: functional; conditions: route oral
Outline: (§1)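 CD-1 mice (16-18 g), quarantined 2 weeks, then infected with P. berghei (Thompson test). Treatment was given on days 3-5 postinfection. Subcutaneous dosing was a single injection; oral dosing was by gavage of a peanut-oil suspension. Groups of 5 mice were used. Survival was scored out of 5 and parasitemia was followed up to 60 days postinfection.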

Plasmodium berghei [2] = assay: Antimalarial activity in Plasmodium berghei infected mice (Mus musculus) after 128 mg/kg/day subcutaneous dose; format: functional; outline: as §1
Plasmodium berghei [3] = assay: Antimalarial activity in Plasmodium berghei infected mice (Mus musculus) at 32 mg/kg/day subcutaneous dose; format: functional; outline: as §1
Plasmodium berghei [4] = assay: Antimalarial activity in Plasmodium berghei infected mice (Mus musculus) at 8 mg/kg/day subcutaneous dose; format: functional; outline: as §1
Plasmodium berghei [5] = assay: Antimalarial activity in Plasmodium berghei infected mice (Mus musculus) at 32 mg/kg/day peroral dose; format: functional; conditions: route oral; outline: as §1
Plasmodium berghei [6] = assay: Effective dose ED90 against Plasmodium berghei N in mice (Mus musculus) malaria model after subcutaneous administration; format: functional
Plasmodium berghei [7] = assay: Effective dose ED50 against Plasmodium berghei N in mice (Mus musculus) malaria model after subcutaneous administration; format: functional; conditions: for ED50: Plasmodium berghei, sc, read-out: ED50
Plasmodium falciparum [8] = assay: Inhibitory activity against Plasmodium falciparum D6; format: functional, organism-based
Outline: (§2)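 Parasitized human red blood cells were used in short-term microtitre cultures. Compounds were dissolved in DMSO and diluted 400-fold in culture medium with plasma, giving a starting concentration of at least 12 500 ng/mL. Activity was measured as inhibition of parasite uptake of a radiolabelled nucleic acid precursor.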

Plasmodium falciparum [9] = assay: Inhibitory activity against Plasmodium falciparum K1; format: functional, organism-based
Plasmodium falciparum [10] = assay: Inhibitory activity against Plasmodium falciparum NF54; format: functional, organism-based
Plasmodium falciparum [11] = assay: Inhibitory activity against Plasmodium falciparum W2; format: functional, organism-based; outline: as §2
Plasmodium yoelii [12] = assay: Effective subcutaneous dose ED50 against Plasmodium yoelii sspNS; format: functional; conditions: sc
Plasmodium yoelii [13] = assay: Effective dose ED90 against Plasmodium yoelii sspNS on subcutaneous dose; format: functional; conditions: sc
Plasmodium berghei [14] = assay: Effective dose ED50 against Plasmodium berghei N in mice (Mus musculus) malaria model after peroral administration; format: functional; conditions: Plasmodium berghei, po; read-out: ED50
Plasmodium berghei [15] = assay: Effective dose ED90 against Plasmodium berghei N in mice (Mus musculus) malaria model after peroral administration; format: functional; conditions: po
Plasmodium berghei [16] = assay: Effective dose ED90 against Plasmodium berghei N in mice (Mus musculus) malaria model after oral administration; format: functional
Plasmodium yoelii [17] = assay: Effective subcutaneous dose ED90 against Plasmodium yoelii NS; format: functional
Plasmodium berghei [18] = assay: Antimalarial activity in Plasmodium berghei infected mice (Mus musculus) at 128 mg/kg/day peroral dose; format: functional; conditions: route oral; outline: as §1
Plasmodium berghei [19] = assay: Antimalarial activity against Plasmodium berghei infected mice (Mus musculus) at 32 mg/kg/day subcutaneous dose; format: functional; outline: as §1
Plasmodium yoelii [20] = assay: Effective subcutaneous dose ED90 against Plasmodium yoelii sspNS; format: functional
Plasmodium yoelii [21] = assay: Percent suppression of Plasmodium […] NS infection in mice (Mus musculus) malaria model after 10 mg/kg peroral dose; format: functional; conditions: route oral
Plasmodium berghei [22] = assay: Percent suppression of Plasmodium berghei N infection in mice (Mus musculus) malaria model after peroral dose; format: functional
Plasmodium yoelii [23] = assay: Effective dose against Plasmodium yoelii NS after 10 mg/kg peroral dose in mice (Mus musculus) malaria model; Not active; format: functional, organism-based; set-up: dose 10 mg/kg
Plasmodium berghei [24] = assay: Effective dose against Plasmodium berghei N in mice (Mus musculus) malaria model after peroral administration; format: functional; conditions: po
[25] = Plasmodium berghei, sc, read-out: ED90

Q: Which results are given for `CCCC[C@H]1CO[C@@H]2O[C@]3(C)CC[C@H]4[C@H](C)CC[C@@H]1[C@@]24OO3`?
A: Activity (Plasmodium berghei [1]): 0; Activity (Plasmodium berghei [2]): 5; Activity (Plasmodium berghei [3]): 5; Activity (Plasmodium berghei [4]): 5; Activity (Plasmodium berghei [5]): 2

Q: Which ED90 (Plasmodium berghei [6]) does the source give for `C[C@@H]1CC[C@H]2[C@@H](CCCc3ccc(C(F)(F)F)cc3)CO[C@@H]3OC4(C)CC[C@@H]1[C@]32OO4` (single isomer, unassigned) here?
A: 0.8 mg/kg and 2.1 mg/kg

Q: And the ED50 (Plasmodium berghei [7])?
A: 0.44 mg/kg

Q: What about the IC50 (Plasmodium falciparum [8]) of the same compound?
A: 0.0281 µg/mL (≈ 0.0639 µM)

Q: And the IC50 (Plasmodium falciparum [9])?
A: 0.0395 µg/mL (≈ 0.0898 µM)

Q: What about the IC50 (Plasmodium falciparum [10]) of the same compound?
A: 0.102 µg/mL (≈ 0.23 µM)

Q: What about the IC50 (Plasmodium falciparum [11]) of the same compound?
A: 0.058 µg/mL (≈ 0.132 µM)

Q: And the ED50 (Plasmodium yoelii [12])?
A: 0.67 mg/kg

Q: What about the ED90 (Plasmodium yoelii [13]) of the same compound?
A: 1.25 mg/kg

Q: How did the ED50 (Plasmodium berghei [14]) turn out when `C[C@@H]1CC[C@H]2[C@@H](CCCc3cccc(C(F)(F)F)c3)CO[C@@H]3OC4(C)CC[C@@H]1[C@]32OO4` (single isomer, unassigned) was run?
A: 1.25 mg/kg

Q: And the ED90 (Plasmodium berghei [15])?
A: 4.4 mg/kg

Q: What about the ED90 (Plasmodium berghei [6]; [25]) of the same compound?
A: 0.75 mg/kg

Q: What about the ED50 (Plasmodium berghei [7]) of the same compound?
A: 0.4 mg/kg

Q: And the IC50 (Plasmodium falciparum [8])?
A: 0.00848 µg/mL (≈ 0.0193 µM)

Q: And the IC50 (Plasmodium falciparum [9])?
A: 0.012 µg/mL (≈ 0.0272 µM)

Q: And the IC50 (Plasmodium falciparum [10])?
A: 0.0356 µg/mL (≈ 0.0808 µM)

Q: What about the IC50 (Plasmodium falciparum [11]) of the same compound?
A: 0.0303 µg/mL (≈ 0.0688 µM)

Q: And the ED50 (Plasmodium yoelii [12])?
A: 0.6 mg/kg

Q: What about the ED90 (Plasmodium yoelii [13]) of the same compound?
A: 1 mg/kg

Q: `C[C@@H]1CC[C@H]2[C@@H](CCCc3ccccc3)CO[C@@H]3OC4(C)CC[C@@H]1[C@]32OO4` (single isomer, unassigned) was tested. Which ED90 (Plasmodium berghei [16]) did it give?
A: 3.4

Q: What about the ED90 (Plasmodium berghei [7]) of the same compound?
A: 1

Q: And the IC50 (Plasmodium falciparum [8])?
A: 0.0009 µg/mL (≈ 0.00242 µM)

Q: And the Activity (Plasmodium berghei [1])?
A: 0

Q: And the Activity (Plasmodium berghei [2])?
A: 5

Q: And the Activity (Plasmodium berghei [3])?
A: 5

Q: What about the Activity (Plasmodium berghei [4]) of the same compound?
A: 0

Q: And the ED90 (Plasmodium yoelii [17])?
A: 0.9

Q: What about the Activity (Plasmodium berghei [18]) of the same compound?
A: 5

Q: What about the Activity (Plasmodium berghei [5]) of the same compound?
A: 4

Q: For `C[C@@H]1CC[C@H]2[C@@H](CCCc3ccc(Cl)cc3)CO[C@@H]3OC4(C)CC[C@@H]1[C@]32OO4` (single isomer, unassigned), which Survival dose (Plasmodium berghei [19]) is on record?
A: 5

Q: And the IC50 (Plasmodium falciparum [8])?
A: 0.0019 µg/mL (≈ 0.00467 µM)

Q: And the IC50 (Plasmodium falciparum [11])?
A: 0.0026 µg/mL (≈ 0.00639 µM)

Q: What about the Activity (Plasmodium berghei [2]) of the same compound?
A: 5

Q: What about the Activity (Plasmodium berghei [3]) of the same compound?
A: 5

Q: What about the ED90 (Plasmodium yoelii [20]) of the same compound?
A: 1

Q: And the Activity (Plasmodium berghei [18])?
A: 5

Q: For `COc1ccc(CCC[C@H]2CO[C@@H]3OC4(C)CC[C@H]5[C@H](C)CC[C@@H]2[C@@]35OO4)cc1` (single isomer, unassigned), which Activity (Plasmodium berghei [1]) is on record?
A: 0

Q: What about the Activity (Plasmodium berghei [2]) of the same compound?
A: 5

Q: And the Activity (Plasmodium berghei [3])?
A: 5

Q: And the Activity (Plasmodium berghei [4])?
A: 0

Q: What about the Activity (Plasmodium berghei [18]) of the same compound?
A: 5

Q: And the Activity (Plasmodium berghei [5])?
A: 5

Q: `C[C@@H]1CC[C@H]2[C@@H](CCCc3cccc(Cl)c3)CO[C@@H]3OC4(C)CC[C@@H]1[C@]32OO4` (single isomer, unassigned) was tested. Which ED50 (Plasmodium berghei [14]) did it give?
A: 2 mg/kg

Q: What about the ED90 (Plasmodium berghei [15]) of the same compound?
A: 8.3 mg/kg

Q: What about the ED90 (Plasmodium berghei [6]; [25]) of the same compound?
A: 0.9 mg/kg

Q: What about the ED50 (Plasmodium berghei [7]) of the same compound?
A: 0.5 mg/kg

Q: What about the IC50 (Plasmodium falciparum [8]) of the same compound?
A: 0.00755 µg/mL (≈ 0.0186 µM)

Q: And the IC50 (Plasmodium falciparum [9])?
A: 0.0101 µg/mL (≈ 0.0247 µM)

Q: And the IC50 (Plasmodium falciparum [10])?
A: 0.0183 µg/mL (≈ 0.0449 µM)

Q: What about the IC50 (Plasmodium falciparum [11]) of the same compound?
A: 0.0216 µg/mL (≈ 0.0531 µM)

Q: And the ED50 (Plasmodium yoelii [12])?
A: 0.6 mg/kg

Q: And the ED90 (Plasmodium yoelii [13])?
A: 1 mg/kg

Q: What does the source list for `C[C@@H]1CC[C@H]2[C@@H](CCCc3cccc(F)c3)CO[C@@H]3OC4(C)CC[C@@H]1[C@]32OO4` (single isomer, unassigned)?
A: ED50 (Plasmodium berghei [14]): 0.9 mg/kg; ED90 (Plasmodium berghei [15]): 3.4 mg/kg; ED90 (Plasmodium berghei [6]; [25]): 0.85 mg/kg; ED50 (Plasmodium berghei [7]): 0.46 mg/kg; IC50 (Plasmodium falciparum [8]): 0.00828 µg/mL (≈ 0.0212 µM); IC50 (Plasmodium falciparum [9]): 0.0116 µg/mL (≈ 0.0296 µM); IC50 (Plasmodium falciparum [10]): 0.0418 µg/mL (≈ 0.107 µM); IC50 (Plasmodium falciparum [11]): 0.0268 µg/mL (≈ 0.0687 µM); ED50 (Plasmodium yoelii [12]): 0.58 mg/kg; ED90 (Plasmodium yoelii [13]): 1 mg/kg

Q: For `C[C@@H]1CC[C@H]2[C@@H](CCCC(F)(F)F)CO[C@@H]3OC4(C)CC[C@@H]1[C@]32OO4` (single isomer, unassigned), which Activity (Plasmodium yoelii [21]) is on record?
A: 0.3%

Q: And the IC50 (Plasmodium falciparum [8])?
A: 0.0125 µg/mL (≈ 0.0342 µM)

Q: What about the IC50 (Plasmodium falciparum [11]) of the same compound?
A: 0.00887 µg/mL (≈ 0.0243 µM)

Q: What about the Activity (Plasmodium berghei [22]) of the same compound?
A: 6.5%

Q: And the NA (Plasmodium yoelii [23])?
A: inactive

Q: And the ED50 (Plasmodium berghei [24])?
A: > 10 mg/kg

Q: What about the ED90 (Plasmodium berghei [24]) of the same compound?
A: > 10 mg/kg
